SUMO HTRF inh – inhibitors of in vitro SUMOylation cascade, primary screen, biochemical, HTRF, uHTS; SUMO-conjugating enzyme UBC9 (Homo sapiens), P63279; HTRF SUMOylation assay, SAE1/SAE2 + UBC9; inhibition, % at 35 µM; actives 0.36% (n = 290,000); AID 2006, 2009; in the data active = inhibition above about 50%, passing the limit was not always enough
HNF4A DNA FP – change in binding of human HNF4A to DNA, primary screen, biochemical, fluorescence polarization, FITC-DNA; 1 h; activity change, % at 10 µM; actives 0.3% (n = 360,000); AID 1224865, 2016; in the data active = activity change above about 30%, passing the limit was not always enough
SENP1 FRET inh – human SENP1 catalytic domain inhibitors, primary screen, biochemical, FRET, uHTS; recombinant SENP1 catalytic domain, CyPet-SUMO1-YPet FRET cleavage; inhibition, % at 10 µM; Sentrin-specific protease 1 (Homo sapiens), Q9P0U3; actives 0.21% (n = 360,000);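 active = inhibition at least 30% at 10 µM, raw YFP signal under a set limit, fluorescence ratio 0.5 to 1.5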;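 note: 0% = enzyme with DMSO and 100% = no enzyme wells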
Target sequence (Q9P0U3 419-644 limits assumed): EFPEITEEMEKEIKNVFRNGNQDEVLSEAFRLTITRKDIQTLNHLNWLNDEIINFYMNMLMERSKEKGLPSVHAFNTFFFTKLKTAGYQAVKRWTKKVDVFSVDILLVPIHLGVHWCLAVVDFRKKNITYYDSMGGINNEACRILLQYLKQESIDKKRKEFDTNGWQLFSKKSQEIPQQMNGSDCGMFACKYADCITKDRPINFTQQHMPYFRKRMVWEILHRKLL
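Controls: no-enzyme wells low, DMSO-plus-enzyme wells high control. Test system: human recombinant His6-tagged SENP1 catalytic domain enzyme. Reagent: SFCypet-SUMO1-SFYpet FRET protein substrate, 25 nM final. Doses: one dose per compound, 10 µM, 0.5% DMSO. Detection: FRET, CFP and YFP emission. Timing: 50 min reaction at room temperature.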
CSN inh – inhibitors of CSN-mediated cullin deneddylation, primary screen, biochemical, fluorescence polarization, uHTS | COP9 signalosome complex subunit 5 (Homo sapiens), Q92905 | Purified CSN, SCF-Nedd8-OG deneddylation | inhibition, % at 12.5 µM | actives 0.38% (n = 360,000) | AID 651999, 2013;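 active = pattern-corrected inhibition above about 35%, with an unprinted fluorescence ratio check between 0.5 and 1.5, limit read from the data, passing the limit was not always enough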;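 note: 0% = enzyme with substrate and 100% = substrate without enzyme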
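Detection – fluorescence polarization · System – HEK293T-derived human Csn5 enzyme · Controls – substrate-only high control, full reaction low control · Timing – 90 min, room temperature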
TPT1 inhibitor – Candida albicans TPT1 enzyme inhibitors, primary screen, biochemical, fluorescence polarization | AID 1962, 2009 | recombinant caTPT1, FP RNA substrate dephosphorylation | tRNA 2'-phosphotransferase TPT1 (Candida albicans SC5314) | actives 0.81% (n = 300,000) | inhibition, % at 5 µM;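 active = inhibition above the mean of all tested compounds plus 3 SD, set per screening campaign, cut at about 24% in these data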;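 note: plate controls were DMSO alone for no effect and ferristatin control at 100 nM for full effect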
Rpn11 block – Rpn11 (PSMD14) deubiquitinase inhibitors, primary screen, biochemical, fluorescence polarization, uHTS; human 26S proteasome, Ub4-pepOG fluorescence polarization; 20S core pre-blocked with epoxomicin; calls only at 20 µM; 26S proteasome non-ATPase regulatory subunit 14 (Homo sapiens), O00487; actives 0.59% (n = 360,000);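 active = inhibition at 20 µM, scaled to each plate's controls, above about 33%, limit read from the data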
Target sequence (O00487 whole entry, looked up): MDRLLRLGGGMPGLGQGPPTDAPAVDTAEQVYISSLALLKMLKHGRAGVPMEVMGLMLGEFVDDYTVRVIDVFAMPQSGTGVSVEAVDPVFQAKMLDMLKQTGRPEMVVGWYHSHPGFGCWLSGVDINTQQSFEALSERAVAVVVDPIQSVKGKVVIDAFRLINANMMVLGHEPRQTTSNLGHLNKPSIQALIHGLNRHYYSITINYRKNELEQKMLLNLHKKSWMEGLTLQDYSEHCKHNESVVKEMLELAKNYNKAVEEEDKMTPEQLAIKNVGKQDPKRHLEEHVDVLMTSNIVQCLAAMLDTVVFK
The depositor's hits bear a star. Rows were chosen to be rich in hits. Some 1.8% of all compounds tested hit in one or more screens of this group.

For O=C(N/N=C/c1ccc2c(c1)OCO2)c1cc(-c2ccco2)nc2ccccc12 the results were HNF4A DNA FP -13, SENP1 FRET inh 0, CSN inh 43* and Rpn11 block inactive.
Screening COc1ccc(/C=N/Nc2ncc(Br)cn2)c(OC)c1 returned SUMO HTRF inh 6, HNF4A DNA FP 8, SENP1 FRET inh -2, CSN inh 62* and TPT1 inhibitor 3.
For COC(=O)Cn1c(C)c(/C=C/c2cc[n+](C)cc2)c2ccccc21 the results were SUMO HTRF inh 15, HNF4A DNA FP 128, SENP1 FRET inh -25 and CSN inh 70*.
For CN(C)c1ccc(C=c2c3ccccc3n3c2cc(-c2ccccc2)[n+]3C)cc1 the results were HNF4A DNA FP 74*, SENP1 FRET inh -25, CSN inh 24 and Rpn11 block active.
For C[C@H](CO)N1C[C@H](C)[C@@H](CN(C)C(=O)Nc2ccc(C(F)(F)F)cc2)Oc2c(NS(=O)(=O)c3cn(C)cn3)cccc2C1=O the results were HNF4A DNA FP -3, SENP1 FRET inh 3, CSN inh -3 and Rpn11 block inactive.
Screening CC(C(=O)Nc1ncc2c(n1)CC(C)(C)CC2=O)N1C(=O)c2ccccc2C1=O (stereo not given) returned SUMO HTRF inh 7, HNF4A DNA FP -1, SENP1 FRET inh 2, CSN inh 0, TPT1 inhibitor -4 and Rpn11 block inactive.
For O=S(=O)(c1ccc(Br)s1)N1CCC(Cc2ccccc2)CC1 the results were SUMO HTRF inh -22, HNF4A DNA FP 17, SENP1 FRET inh 8, CSN inh 2, TPT1 inhibitor 12 and Rpn11 block inactive.
Cc1ccc(-n2c(N)c(C#N)c(-c3ccccc3)c(C#N)c2=O)cc1 was read as SUMO HTRF inh -5, HNF4A DNA FP 2, SENP1 FRET inh 0, CSN inh 0, TPT1 inhibitor -6 and Rpn11 block inactive.
Cc1cc[n+](-c2[nH]c(=O)sc2/C=N/N=C(\[O-])c2ccccc2)cc1C was read as SUMO HTRF inh -3, HNF4A DNA FP -104, SENP1 FRET inh 40*, CSN inh -70 and Rpn11 block inactive.
For O=C(Nc1ccc(F)cc1Cl)c1ccc2c(=O)n3c(nc2c1)CCC3 the results were HNF4A DNA FP 1, SENP1 FRET inh -1, CSN inh 2, TPT1 inhibitor 0 and Rpn11 block inactive.
`O=C(CSCc1ccccc1Cl)Nc1c[nH]c(=O)[nH]c1=O` gave SUMO HTRF inh 21, HNF4A DNA FP 0, SENP1 FRET inh 3, CSN inh -3, TPT1 inhibitor 0 and Rpn11 block inactive.
Screening O=C1CCC(=O)c2ccc3c4c(ccc1c24)CC3 returned HNF4A DNA FP 1, SENP1 FRET inh -7, CSN inh -25 and Rpn11 block inactive.
For CCCCNC1=CC(=O)C(NCCCC)=CC1=O the results were HNF4A DNA FP -4, SENP1 FRET inh -1, CSN inh 2 and Rpn11 block inactive.
CCCc1ccc(Oc2cc(C)nc(N3CCOCC3)n2)cc1 was read as SUMO HTRF inh -27, HNF4A DNA FP 3, SENP1 FRET inh 1, CSN inh 94*, TPT1 inhibitor 1 and Rpn11 block inactive.
N#C/C(=C/c1ccccc1)c1nn(CCO)c(N)c1C#N was read as SUMO HTRF inh -2, HNF4A DNA FP 7, SENP1 FRET inh -24, CSN inh 0, TPT1 inhibitor -1 and Rpn11 block inactive.
CC1CC(=O)N(c2ccc(NCc3ccc(Cl)cc3)c([N+](=O)[O-])c2)C1=O (stereo not given) was read as SUMO HTRF inh 4, HNF4A DNA FP -3, SENP1 FRET inh 3, CSN inh 39* and TPT1 inhibitor 1.
For O=C(Nc1ccc2nc(-c3ccco3)c(-c3ccco3)nc2c1)N1CCCCCC1 the results were SUMO HTRF inh 58* and TPT1 inhibitor -1.
Screening O=C(Oc1c(Cl)cc(Cl)c2cccnc12)c1cccc([N+](=O)[O-])c1 returned SUMO HTRF inh -10, HNF4A DNA FP 1, SENP1 FRET inh 5, CSN inh -4, TPT1 inhibitor -2 and Rpn11 block active.
For CCN(C(=S)Nc1ccc(C(C)=O)cc1)C1CCCCC1 the results were SUMO HTRF inh 9, HNF4A DNA FP 1, SENP1 FRET inh 3, CSN inh 48*, TPT1 inhibitor 1 and Rpn11 block inactive.
For O=C(NC1CC1)c1cccc2c1C(=O)c1ccc(N3CCC(N4CCCCC4)CC3)cc1S2(=O)=O the results were HNF4A DNA FP 45, SENP1 FRET inh 69 and CSN inh 43*.
For O=C(NCc1ccccc1)c1ccc2c(=O)n(CC3CCCO3)c(=S)[nH]c2c1 (stereo not given) the results were SUMO HTRF inh -16, HNF4A DNA FP 0, SENP1 FRET inh -1, CSN inh 0, TPT1 inhibitor -1 and Rpn11 block inactive.
Cc1ccc2c(c1)cc1c(=O)n(CC(=O)NCc3ccccn3)nc(C)n12 was read as SUMO HTRF inh 6, HNF4A DNA FP 0, SENP1 FRET inh 3, CSN inh -4, TPT1 inhibitor -1 and Rpn11 block inactive.
Screening CCCCOc1ccc(OCCCC)c2c1NC1(N2)C(=O)N(C(C)=O)c2ccccc21 returned SUMO HTRF inh -7, HNF4A DNA FP 5, SENP1 FRET inh 45*, CSN inh 1, TPT1 inhibitor 0 and Rpn11 block inactive.
COc1cc2c(cc1OC)CN(S(=O)(=O)c1ccc(Cl)nc1)CC2 was read as HNF4A DNA FP 2, SENP1 FRET inh 2, CSN inh 2 and Rpn11 block inactive.
`CCCN(C(=O)C1=COCCO1)c1c(N)n(Cc2ccccc2)c(=O)[nH]c1=O` gave HNF4A DNA FP -2, SENP1 FRET inh -1, CSN inh -6, TPT1 inhibitor 3 and Rpn11 block inactive.
Screening Cc1ccc(S(=O)(=O)CC(=O)Nc2ccc(Cl)cn2)cc1 returned SUMO HTRF inh 14, HNF4A DNA FP 34*, SENP1 FRET inh 5, CSN inh 4, TPT1 inhibitor -1 and Rpn11 block inactive.
